Publication PMC4013241 (Molecular cancer therapeutics, 2014)
Marks after values point to notes of the source that are not given here.

Key:
[1] = test system: U87 cells; assay: Annexin V apoptosis by flow cytometry; type: cell-based, human; conditions: 24 h
Summary of the method: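 U87 cells in 12-well plates, cultured overnight, then exposed 24 h to test compound (6.3 μM), an EGFR inhibitor (13.3 μM) or both. Floating and attached cells were pooled and stained with Annexin V-FITC (10 μg/ml) in HEPES-buffered saline (pH 7.4) with Ca2+ and Mg2+. Flow cytometry at 5000 events/sample. Reported as mean ± S.D. of three experiments.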

[2] = test system: U87 cells; assay: Flow cytometric cell cycle analysis; type: cell-based, human; conditions: 24 h
[3] = test system: p-Akt; assay: p-Akt in GBM39 cells; type: cell-based; conditions: Homo sapiens, GBM39, read-out: nadir p-Akt inhibition relative to the control
[4] = test system: Akt; assay: Biochemical kinase screen
[5] = test system: p-Akt in intracerebral U87 brain tumors; assay: In vivo pharmacodynamics: p-Akt in brain tumor; parameters: species or system mouse; conditions: for p-Akt nadir, of control: within 30 min
Summary of the method: (§1)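 NIH Swiss nude mice carried U87 cells (10^6 in 10 μl PBS) implanted stereotactically into the caudate putamen. Test compound was given as an IV tail-vein bolus of 5 or 25 mg/kg, or 25 mg/kg 1 h after oral EGFR inhibitor (200 mg/kg). Tumours were collected from 5 min to 10 h (17 h with co-dosing) and lysed at 20 μl buffer/mg. Phospho/total Akt and Erk were measured by MSD as percent of control, at least three mice per time point. ABEC was reported in %-h.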

[6] = test system: p-C-Raf S259; assay: Western blot of p-C-Raf S259 in U87 or U87PTEN cells; type: cell-based, human; conditions: 6.3 μM, 1 h
Summary of the method: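 U87 or PTEN-expressing U87 cells in 6-well plates were pretreated 1 h with vehicle, 50 μM LY294002 or 1 μM wortmannin. Test compound was then added at 6.3 μM for 1 h. Lysates (20 μg protein) were resolved by SDS-PAGE, transferred to PVDF, blocked in 5% milk and immunoblotted.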

[7] = test system: p-Erk in intracerebral U87 brain tumors; assay: In vivo pharmacodynamics: p-Erk in brain tumor; parameters: species or system mouse
Summary of the method: as §1

[8] = test system: 40S ribosomal protein S6 [rpS6] phosphorylation; assay: Western blot of phosphorylated rpS6 in U87 cells; type: cell-based, human; conditions: 6.3 μM, 1 h, mean ± S.D.
Summary of the method: (§2)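 U87 cells in DMEM with 10% FBS at 37°C, 5% CO2, grown on 10 cm plates and exposed to test compound for 1 h. Lysed on ice in buffer containing PMSF, phosphatase and protease inhibitors; 20 μg protein run on SDS-PAGE and blotted to PVDF. Detected with IRDye/Alexa 680 secondaries and quantified by Odyssey imaging against total protein and β-actin, relative to control. Blots repeated at least three times.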

[9] = test system: p-Akt; assay: p-Akt in U87 cells by western blot / MSD assay; type: cell-based, human; conditions: 6.3 μM
Summary of the method: (§3)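 U87 cells received increasing test compound concentrations for 1 h, or 6.3 μM over a time course. Phospho- and total Akt/Erk were measured by western blot or MSD multispot immunoassay, loading 20 μg (Akt) or 5 μg (Erk) lysate in duplicate. Plates were incubated overnight at 4°C, then detection antibody for 2 h at room temperature. Signals were background-corrected; phospho/total percentage expressed relative to control.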

[10] = test system: p-Erk; assay: p-Erk in GBM39 cells; type: cell-based, human; conditions: 4μM
[11] = test system: Rb S780 phosphorylation; assay: Western blot of phosphorylated Rb S780 in U87 cells; type: cell-based, human; conditions: 6.3 μM, 1 h, mean ± S.D.
Summary of the method: as §2

[12] = test system: p-Erk; assay: p-Erk in U87 cells by western blot / MSD assay; type: cell-based, human
Summary of the method: as §3

[13] = test system: ABC transporters; conditions: based on previous studies; cited from earlier work
[14] = test system: P70S6K phosphorylation; assay: Western blot of phosphorylated P70S6K in U87 cells; type: cell-based, human; conditions: 6.3 μM, 1 h, mean ± S.D.
Summary of the method: as §2

[15] = molecular target: VEGFR3 (Homo sapiens, UniProt P35916); assay: Biochemical kinase screen
[16] = In vivo pharmacokinetics in mice bearing intracerebral U87 tumors; parameters: species or system mouse; conditions: for AUC / Kp / Tmax / clearance / Vd / half-life: NIH Swiss nude, mouse, iv; for Kp: Pbt (brain tumor partition coefficient, AUCbt/AUCp); for clearance: CL; for Vd: Vss; for half-life: t½; for peak concentration in brain: at 5 min
Summary of the method: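 Same intracerebral U87 nude-mouse model, single IV tail-vein bolus of 5 or 25 mg/kg. Plasma, normal brain and tumour were taken from 3–4 mice per time point (5 min–10 h). Tissues were saline-rinsed and homogenised 20% w/w in water. Samples (10 μl) were protein-precipitated with 40 μl cold acetonitrile and quantified by ESI LC/MS/MS. Noncompartmental analysis; AUC to last observable concentration by linear-log interpolation.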

[17] = test system: phosphorylated Akt, CREB, JNK pan, Erk, p38γ; assay: Human phospho-MAPK array in U87 cells; type: cell-based; conditions: 6.3 μM, 1 h
Summary of the method: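 U87 cells on 10 cm plates were exposed to 6.3 μM test compound for 1 h, rinsed in cold PBS and lysed at 1 × 10^7 cells/ml, rocking 30 min at 4°C. 200 μg of supernatant protein was mixed with detection antibody cocktail for 1 h at room temperature. The mixture was applied to array membranes overnight at 4°C, then streptavidin-HRP for 30 min. Chemiluminescent spots were recorded on X-ray film.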

[18] = test system: panel of 11 glioma models including a patient-derived model [GBM10]; assay: SRB cytotoxicity assay, panel of glioma models; type: cell-based, human; conditions: compared with U87 cells; Fig. S1
[19] = test system: p-mTOR [S2481 and 2448]; assay: Immunoblot of p-mTOR in U87 cells; type: cell-based, human; conditions: 6.3 μM ON123300 alone or with 13.3 μM GFN, 1 h
Summary of the method: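 U87 cells were treated 1 h with 6.3 μM test compound, 13.3 μM EGFR inhibitor or both. Lysis buffer held PMSF plus phosphatase and protease inhibitors; lysates were sonicated and spun at 21,000 × g. 20 μg protein per lane went on SDS-PAGE and PVDF, blocked in 5% milk. Primary antibody was 1 h at room temperature or overnight at 4°C. Bands quantified densitometrically as percentages; mean ± S.D. of three experiments.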

[20] = test system: p-Akt, phosphorylation of its downstream proteins and p-Erk; assay: Western blot of p-Akt, its downstream proteins and p-Erk in U87 cells; type: cell-based, human; conditions: 70 μM ON1231120 or 10 μM ON1231320, 1 h
Summary of the method: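 U87 cells on 10 cm plates, 1 h exposure to test compound. Lysates were prepared in buffer with PMSF and phosphatase/protease inhibitors, sonicated, held 30 min on ice and cleared at 21,000 × g for 10 min at 4°C. Blotting used 20 μg protein on SDS-PAGE and PVDF, blocked in 5% nonfat milk. Primary antibodies 1 h at room temperature or overnight at 4°C.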

[21] = plasma, 5 mg/kg, ON123300 5 mg/kg IV
[22] = plasma, 25 mg/kg, ON123300 25 mg/kg IV

Sequence of VEGFR3 (P35916 25-1363): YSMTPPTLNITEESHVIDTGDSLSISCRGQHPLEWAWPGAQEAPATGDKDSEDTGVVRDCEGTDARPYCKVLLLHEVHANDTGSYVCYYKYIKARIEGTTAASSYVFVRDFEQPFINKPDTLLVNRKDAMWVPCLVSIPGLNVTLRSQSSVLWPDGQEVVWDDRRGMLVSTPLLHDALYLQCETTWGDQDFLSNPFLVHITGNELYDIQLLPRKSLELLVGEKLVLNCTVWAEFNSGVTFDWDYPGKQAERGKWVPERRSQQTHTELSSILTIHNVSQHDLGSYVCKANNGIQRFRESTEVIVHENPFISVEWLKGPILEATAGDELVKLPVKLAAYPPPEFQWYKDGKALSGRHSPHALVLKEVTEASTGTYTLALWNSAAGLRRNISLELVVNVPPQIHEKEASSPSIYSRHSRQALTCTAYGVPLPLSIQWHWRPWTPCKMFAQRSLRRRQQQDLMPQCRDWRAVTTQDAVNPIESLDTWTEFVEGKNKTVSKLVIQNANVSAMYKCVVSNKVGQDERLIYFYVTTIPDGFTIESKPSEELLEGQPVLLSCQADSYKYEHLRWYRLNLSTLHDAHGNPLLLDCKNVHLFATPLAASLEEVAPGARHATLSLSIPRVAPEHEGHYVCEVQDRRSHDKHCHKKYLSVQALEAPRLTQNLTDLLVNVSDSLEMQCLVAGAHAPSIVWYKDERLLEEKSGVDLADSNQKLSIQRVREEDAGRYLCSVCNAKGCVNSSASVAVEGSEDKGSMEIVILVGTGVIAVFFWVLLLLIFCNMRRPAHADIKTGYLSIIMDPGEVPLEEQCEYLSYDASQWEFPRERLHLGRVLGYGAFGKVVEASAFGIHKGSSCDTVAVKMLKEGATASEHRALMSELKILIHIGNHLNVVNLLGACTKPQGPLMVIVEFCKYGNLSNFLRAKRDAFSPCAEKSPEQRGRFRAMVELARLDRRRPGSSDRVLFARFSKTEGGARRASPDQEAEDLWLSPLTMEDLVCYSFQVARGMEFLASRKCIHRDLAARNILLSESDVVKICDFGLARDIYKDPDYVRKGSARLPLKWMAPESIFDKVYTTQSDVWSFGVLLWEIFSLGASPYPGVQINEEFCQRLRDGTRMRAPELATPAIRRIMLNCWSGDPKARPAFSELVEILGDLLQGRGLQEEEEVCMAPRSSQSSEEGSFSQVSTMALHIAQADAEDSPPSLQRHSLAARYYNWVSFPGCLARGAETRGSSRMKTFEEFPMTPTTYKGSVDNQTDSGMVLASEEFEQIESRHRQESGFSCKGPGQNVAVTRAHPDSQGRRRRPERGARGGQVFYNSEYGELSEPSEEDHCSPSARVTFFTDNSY

## COc1cc2ncnc(Nc3ccc(F)c(Cl)c3)c2cc1OCCCN1CCOCC1 [GFN, gefitinib, reference compound]
[1]
  apoptotic cell death (Annexin V staining): did not cause apoptotic cell death
[2]; 13.3 μM GFN, control 66 ± 0.9%
  percentage of cells in the G1 phase: 80.9 ± 2.5%

## CN1CCN(c2ccc(Nc3ncc4cc(C#N)c(=O)n(C5CCCC5)c4n3)cc2)CC1 [ON123300]
[3]
  inhibition at 4 µM: 55%
[4]
  direct inhibition of Akt: did not directly inhibit
[5]; IV
  change in p-Akt ABEC from 5 mg/kg to 25 mg/kg: 5 fold
[5]; ON123300 5 mg/kg IV
  ABEC p-Akt: 63.2 %_h
  p-Akt nadir, of control: 73%
[5]; ON123300 25 mg/kg IV
  ABEC p-Akt: 304.9 %_h
  p-Akt nadir, of control: 60%
[5]; ON123300 25 mg/kg IV 1 h after oral 200 mg/kg GFN
  ABEC p-Akt: 765.0 %_h
[5]; ON123300 25 mg/kg IV plus oral 200 mg/kg GFN
  ABEC p-Akt: 765 %-h
[5]; ON123300 25 mg/kg IV plus oral 200 mg/kg GFN, at 4 h after the ON123300 dose
  p-Akt nadir: about 30%
[5]; ON123300 25 mg/kg IV, 10 h
  p-Akt level at 10 h: ~60%
[6]
  p-C-Raf S259 expression: partially decreased
[7]; ON123300 5 mg/kg IV, 5 min
  p-Erk spike at 5 min: 159%
[7]; ON123300 25 mg/kg IV
  p-Erk maximum relative to baseline: 161%
[7]; ON123300 25 mg/kg IV plus oral 200 mg/kg GFN, 17 h following the ON123300 dose
  p-Erk, of control, at 17 h: 80%
[7]; ON123300 25 mg/kg IV plus oral 200 mg/kg GFN, at 5 min
  p-Erk peak activation: 120%
[7]; ON123300 25 mg/kg IV plus oral 200 mg/kg GFN, below the baseline
  ABEC p-Erk: 273.9 %-h
[7]; ON123300 25 mg/kg IV, ABEC above the baseline
  ABEC p-Erk: 144.1^# %_h
[7]; ON123300 25 mg/kg IV, above the baseline
  ABEC p-Erk: 144 %-h
[8]
  phosphorylation of rpS6 relative to control: 60.5% ± 1.0
[9]
  time of p-Akt nadir: 30 min
[9]; 1 h, western blot, mean ± S.D.
  phosphorylation of Akt relative to control: 40.1% ± 5.7
[10]
  peak p-Erk activation relative to the control: 174%
[11]
  phosphorylation of Rb S780 relative to control: 54.5% ± 6.3
[12]; 6.3 μM, 1 h, western blot, mean ± S.D.
  p-Erk relative to control: 120 % ± 6.9
[12]; 6.3 μM, over 6 h
  p-Erk elevation relative to pre-treatment: about 2 fold
[12]; 1 h, western blot and MSD
  concentration giving 100% increase in p-Erk compared to vehicle: about 7 μM
[13]
  substrate for the ABC transporters: unlikely to be a substrate
[14]
  phosphorylation of P70S6K relative to control: 31.8 %± 2.1
[15]
  inhibitory action against VEGFR3: appreciable inhibitory action
[16]; brain tumor, 5 mg/kg, AUCbt, ON123300 5 mg/kg IV
  AUC: 6890 ng·h/mL
[16]; brain tumor, 5 mg/kg, ON123300 5 mg/kg IV
  Kp: 5.7
[16]; brain tumor, 25 mg/kg, AUCbt, brain tumor, ON123300 25 mg/kg IV 1 h after oral 200 mg/kg GFN
  AUC: 49400 ng·h/mL
[16]; brain tumor, 25 mg/kg, AUCbt, ON123300 25 mg/kg IV
  AUC: 63200 ng·h/mL
[16]; brain tumor, 25 mg/kg, ON123300 25 mg/kg IV
  Kp: 15
[16]; brain tumor, 25 mg/kg, Tmax brain tumor, ON123300 25 mg/kg IV
  Tmax: 1 h
[16]; brain, 5 mg/kg, AUCb, ON123300 5 mg/kg IV
  AUC: 3120 ng·h/mL
[16]; brain, 25 mg/kg, AUCb, ON123300 25 mg/kg IV
  AUC: 11700 ng·h/mL
[16]; brain, 25 mg/kg, Tmax brain, ON123300 25 mg/kg IV
  Tmax: 0.083 h
[16]; plasma, 5 mg/kg, AUCp, ON123300 5 mg/kg IV
  AUC: 1210 ng·h/mL
[16]; [21]
  clearance: 69.1 mL/min/kg
  half-life: 1.5 h
[16]; plasma, 5 mg/kg, plasma, ON123300 5 mg/kg IV
  Vd: 3.6 L/kg
[16]; plasma, 25 mg/kg, AUCp, ON123300 25 mg/kg IV
  AUC: 4220 ng·h/mL
[16]; [22]
  clearance: 98.7 mL/min/kg
  half-life: 1.5 h
[16]; plasma, 25 mg/kg, plasma, ON123300 25 mg/kg IV
  Vd: 10.2 L/kg
[16]; ON123300 25 mg/kg IV, oral 200 mg/kg GFN
  reduction in the total clearance of ON123300 in the presence of GFN: 33%
[16]; brain tumor, ON123300 5 mg/kg IV
  Cmax brain tumor: 6493 ng/mL
[16]; brain tumor, ON123300 25 mg/kg IV
  Cmax brain tumor: 27250 ng/mL
[16]; brain tumor, ON123300 25 mg/kg IV 1 h after oral 200 mg/kg GFN
  Cmax brain tumor: 20900 ng/mL
[16]; brain, ON123300 5 mg/kg IV
  peak concentration in brain: 5735 ng/g
[16]; brain, ON123300 25 mg/kg IV
  peak concentration in brain: 12432 ng/g
  Cmax brain: 12432.5 ng/mL
[16]; brain, ON123300 25 mg/kg IV 1 h after oral 200 mg/kg GFN
  Cmax brain: 16300 ng/mL
[16]; plasma, IV
  increase in AUCp from 5 mg/kg to 25 mg/kg: 3.5 fold
[1]
  apoptotic cell death (Annexin V staining): induced cell death by apoptosis in a dose-dependent manner
[2]
  increase in the percentage of cells in the G2/M phase vs control: ~2.5 fold
[2]; 6.3 μM ON123300 alone or with 13.3 μM GFN, control 10.4 ± 0.6%
  percentage of cells in the G2/M phase: 38.2 ± 01.4%
[17]
  p-Erk and p38γ levels: increased
  phosphorylated Akt, CREB and JNK pan expression levels: decreased
[18]
  inhibition of cell proliferation in a panel of 11 glioma models: quite comparable to that observed to U87 cells
[19]
  expression of p-mTOR S2448: 86% ± 3.1
  expression of p-mTOR S2481: 102% ± 5.2

## Cn1c(=O)c(S(=O)(=O)c2ccc(F)cc2F)cc2cnc(Nc3ccc4[nH]ccc4c3)nc21 [ON1231320]
[20]
  effects on p-Akt, its downstream proteins and p-Erk: negligible effects
